From ChEMBL document CHEMBL1137361, “WB4101-related compounds: new, subtype-selective alpha1-adrenoreceptor antagonists (or inverse agonists?)” (J Med Chem, 2006)

What was measured:
[1] = biological target: T1, Alpha-1A adrenergic receptor (Homo sapiens, UniProt P35348); test: Displacement of [3H]prazosin from cloned human adrenergic alpha 1A receptor expressed in CHO cells; type: cell-based
T1 sequence (P35348 whole entry): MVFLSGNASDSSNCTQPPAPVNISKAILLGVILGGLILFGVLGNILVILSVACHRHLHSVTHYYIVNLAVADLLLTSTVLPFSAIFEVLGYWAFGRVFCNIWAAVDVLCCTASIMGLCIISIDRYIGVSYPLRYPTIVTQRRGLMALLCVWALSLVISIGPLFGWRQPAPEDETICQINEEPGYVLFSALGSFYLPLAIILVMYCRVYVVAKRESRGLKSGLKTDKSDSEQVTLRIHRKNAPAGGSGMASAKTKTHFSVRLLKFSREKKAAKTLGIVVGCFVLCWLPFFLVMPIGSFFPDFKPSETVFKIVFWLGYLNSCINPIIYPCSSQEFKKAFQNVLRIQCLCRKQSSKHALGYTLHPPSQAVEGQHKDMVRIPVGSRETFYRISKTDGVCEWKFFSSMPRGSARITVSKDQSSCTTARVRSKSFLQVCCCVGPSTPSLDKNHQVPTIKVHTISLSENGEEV
How it was run: (§1)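 Radioligand binding with [3H]prazosin as the label. Membranes came from CHO cells expressing the cloned human receptor. Affinity is expressed as pKi.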

[2] = biological target: T2, Alpha-1B adrenergic receptor (Homo sapiens, UniProt P35368); test: Displacement of [3H]prazosin from cloned human adrenergic alpha 1B receptor expressed in CHO cells; type: cell-based; how it was run: as §1
T2 sequence (P35368 whole entry): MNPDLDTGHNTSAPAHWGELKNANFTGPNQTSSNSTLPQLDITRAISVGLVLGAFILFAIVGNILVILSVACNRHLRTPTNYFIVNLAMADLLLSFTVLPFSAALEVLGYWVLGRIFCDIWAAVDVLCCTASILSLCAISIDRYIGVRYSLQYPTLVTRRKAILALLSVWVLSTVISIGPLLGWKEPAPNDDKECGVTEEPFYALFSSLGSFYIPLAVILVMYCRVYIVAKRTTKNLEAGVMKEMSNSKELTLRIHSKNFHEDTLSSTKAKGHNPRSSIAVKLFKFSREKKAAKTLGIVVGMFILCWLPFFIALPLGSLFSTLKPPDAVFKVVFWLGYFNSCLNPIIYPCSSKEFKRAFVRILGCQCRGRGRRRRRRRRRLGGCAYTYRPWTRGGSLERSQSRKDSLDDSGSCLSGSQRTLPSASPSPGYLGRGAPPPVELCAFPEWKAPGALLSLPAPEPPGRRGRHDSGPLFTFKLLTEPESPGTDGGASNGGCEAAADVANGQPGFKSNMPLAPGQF

[3] = biological target: T3, Alpha-1D adrenergic receptor (Homo sapiens, UniProt P25100); test: Displacement of [3H]prazosin from cloned human adrenergic alpha 1D receptor expressed in CHO cells; type: cell-based; how it was run: as §1
T3 sequence (P25100 whole entry): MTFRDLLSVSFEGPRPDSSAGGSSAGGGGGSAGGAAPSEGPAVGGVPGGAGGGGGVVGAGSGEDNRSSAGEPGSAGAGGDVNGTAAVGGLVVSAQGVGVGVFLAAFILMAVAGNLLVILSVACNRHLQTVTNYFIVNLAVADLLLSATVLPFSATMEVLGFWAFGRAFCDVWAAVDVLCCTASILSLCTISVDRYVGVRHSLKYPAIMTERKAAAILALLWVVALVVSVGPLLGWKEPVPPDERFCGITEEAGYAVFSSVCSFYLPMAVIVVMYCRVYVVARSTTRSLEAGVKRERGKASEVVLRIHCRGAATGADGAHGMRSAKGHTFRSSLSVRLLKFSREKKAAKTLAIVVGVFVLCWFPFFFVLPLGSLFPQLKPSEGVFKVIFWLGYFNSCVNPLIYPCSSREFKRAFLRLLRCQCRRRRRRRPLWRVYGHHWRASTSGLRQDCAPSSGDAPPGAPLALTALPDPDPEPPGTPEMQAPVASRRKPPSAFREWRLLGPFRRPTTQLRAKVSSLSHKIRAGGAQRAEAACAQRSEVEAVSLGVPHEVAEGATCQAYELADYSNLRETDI

[4] = biological target: T4, 5-hydroxytryptamine receptor 1A (Rattus norvegicus, UniProt P19327); test: Displacement of [3H]8-OH-DPAT from 5-HT1A receptor in rat hippocampus; type: tissue-based
T4 sequence (P19327 whole entry): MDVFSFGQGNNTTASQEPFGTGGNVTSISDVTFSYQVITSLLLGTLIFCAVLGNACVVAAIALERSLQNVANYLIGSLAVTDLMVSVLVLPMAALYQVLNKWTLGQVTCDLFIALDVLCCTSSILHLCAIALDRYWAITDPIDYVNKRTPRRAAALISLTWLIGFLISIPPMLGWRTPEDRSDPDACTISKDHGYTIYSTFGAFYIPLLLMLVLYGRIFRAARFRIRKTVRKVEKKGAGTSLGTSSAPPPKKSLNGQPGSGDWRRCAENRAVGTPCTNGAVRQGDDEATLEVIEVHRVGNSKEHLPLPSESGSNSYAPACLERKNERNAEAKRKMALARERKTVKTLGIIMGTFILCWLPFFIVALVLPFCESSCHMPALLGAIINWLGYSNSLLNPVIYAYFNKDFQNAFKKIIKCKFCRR
How it was run: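 Radioligand binding with [3H]-8-OH-DPAT in membrane preparations from rat hippocampus. Affinity is expressed as pKi.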

[5] = biological target: Adrenergic receptors; alpha-1 A & B (Homo sapiens) (UniProt P35348+P35368); test: Selectivity for human adrenergic alpha 1B receptor over human adrenergic alpha 1A receptor; type: protein assay
[6] = Selectivity for 5HT1A receptor in rat hippocampus over human adrenergic alpha 1A receptor; type: tissue-based
[7] = biological target: Alpha adrenergic receptor (1a and 1d) (Homo sapiens) (UniProt P35348+P25100); test: Selectivity for human adrenergic alpha 1A receptor over human adrenergic alpha 1D receptor
[8] = biological target: T5, Alpha-1A adrenergic receptor (Rattus norvegicus, UniProt P43140); test: Activity at adrenergic alpha 1A receptor assessed as antagonsim of noradrenaline-induced contraction of […]; type: functional, tissue-based, Sprague-Dawley; details: read-out: pA2 (converted)
T5 sequence (P43140 whole entry): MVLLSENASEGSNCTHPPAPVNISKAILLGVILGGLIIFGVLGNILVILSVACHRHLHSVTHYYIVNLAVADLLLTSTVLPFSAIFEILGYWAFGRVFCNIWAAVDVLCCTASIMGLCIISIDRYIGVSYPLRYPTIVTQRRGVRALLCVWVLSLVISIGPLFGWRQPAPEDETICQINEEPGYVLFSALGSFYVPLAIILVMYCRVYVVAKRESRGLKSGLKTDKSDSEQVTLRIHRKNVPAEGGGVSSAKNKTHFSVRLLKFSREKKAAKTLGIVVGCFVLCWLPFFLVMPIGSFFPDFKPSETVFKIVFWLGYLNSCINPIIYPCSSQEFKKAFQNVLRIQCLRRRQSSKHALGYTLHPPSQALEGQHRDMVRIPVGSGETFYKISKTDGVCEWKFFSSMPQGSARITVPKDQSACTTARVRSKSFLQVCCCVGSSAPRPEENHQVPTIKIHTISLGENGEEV
How it was run: (§2)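 Rat vas deferens, prostatic portion. Contraction was induced with (-)-noradrenaline, and blocking activity was measured as antagonism of that contraction.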

[9] = biological target: T6, Alpha-1D adrenergic receptor (Rattus norvegicus, UniProt P23944); test: Activity at adrenergic alpha 1D receptor assessed as antagonism on noradrenaline-induced contraction of Sprague-Dawley rat thoracic aorta; type: functional, tissue-based; details: read-out: pA2 (converted)
T6 sequence (P23944 whole entry): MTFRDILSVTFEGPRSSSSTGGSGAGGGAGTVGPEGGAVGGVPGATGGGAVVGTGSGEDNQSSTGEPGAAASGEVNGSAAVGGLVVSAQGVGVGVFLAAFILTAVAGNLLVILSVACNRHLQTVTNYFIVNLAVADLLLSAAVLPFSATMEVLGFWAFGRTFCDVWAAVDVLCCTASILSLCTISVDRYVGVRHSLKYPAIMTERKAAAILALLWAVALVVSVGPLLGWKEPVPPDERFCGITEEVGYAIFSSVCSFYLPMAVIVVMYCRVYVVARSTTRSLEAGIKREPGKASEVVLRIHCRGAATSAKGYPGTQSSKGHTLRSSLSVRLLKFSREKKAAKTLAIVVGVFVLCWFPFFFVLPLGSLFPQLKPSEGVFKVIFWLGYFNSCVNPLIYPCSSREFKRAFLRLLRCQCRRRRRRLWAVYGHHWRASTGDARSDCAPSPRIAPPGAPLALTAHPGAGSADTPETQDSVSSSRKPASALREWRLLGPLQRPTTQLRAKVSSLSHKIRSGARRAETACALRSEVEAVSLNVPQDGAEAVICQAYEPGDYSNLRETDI
How it was run: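 Rat thoracic aorta contracted with (-)-noradrenaline. Blocking activity was measured as antagonism of the contraction.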

[10] = biological target: T5, Alpha-1A adrenergic receptor; test: Activity at adrenergic alpha 1A receptor assessed as antagonism of noradrenaline-induced contraction of Sprague-Dawley rat vas deferens; type: functional, tissue-based; details: read-out: pA2 (converted); how it was run: as §2
[11] = biological target: T7, Alpha-2A adrenergic receptor (Rattus norvegicus, UniProt P22909); test: Activity at adrenergic alpha 2A receptor assessed as antagonism on clonidine-inhibited twitch responses of field-stimulated Sprague-Dawley rat vas deferens; details: read-out: pA2 (converted)
T7 sequence (P22909 whole entry): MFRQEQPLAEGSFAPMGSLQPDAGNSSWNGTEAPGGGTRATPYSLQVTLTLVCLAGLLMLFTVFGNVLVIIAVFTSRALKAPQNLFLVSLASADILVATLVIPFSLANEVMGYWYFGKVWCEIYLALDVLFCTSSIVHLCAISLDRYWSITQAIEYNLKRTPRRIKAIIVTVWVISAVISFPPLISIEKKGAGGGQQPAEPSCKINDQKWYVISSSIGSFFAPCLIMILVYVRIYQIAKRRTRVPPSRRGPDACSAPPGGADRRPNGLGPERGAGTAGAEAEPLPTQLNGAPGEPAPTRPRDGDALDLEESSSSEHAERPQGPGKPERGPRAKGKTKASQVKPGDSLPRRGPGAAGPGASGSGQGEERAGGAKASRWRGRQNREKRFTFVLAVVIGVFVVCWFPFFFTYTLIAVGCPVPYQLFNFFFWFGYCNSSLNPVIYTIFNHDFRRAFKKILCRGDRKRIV

[12] = species: Cavia porcellus; test: Inverse agonist effect on calcium-induced increase in resting tension of calcium-depleted guinea pig thoracic aorta at 10 nM; type: functional
How it was run: (§3)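 Guinea pig thoracic aorta was calcium-depleted and preincubated with antagonist, then challenged with Ca2+. The Ca2+-induced increase in resting tone was compared with the increase after the same Ca2+ challenge in the absence of antagonist.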

[13] = species: Cavia porcellus; test: Inverse agonist effect on calcium-induced increase in resting tension of calcium-depleted guinea pig thoracic aorta at 100 nM; type: functional; how it was run: as §3

Structure (SMILES) | Ki [1] | Ki [2] | Ki [3] | Ki [4] | Selectivity ratio [5] | Selectivity ratio [6] | Selectivity ratio [7] | Kb [8] | Kb [9] | Kb [10] | Kb [11] | Activity [12] | Activity [13]
COc1cccc(OC)c1OCCNC[C@@H]1COc2cc3c(cc2O1)CCCC3 | 0.1 µM | 0.398 µM | 0.204 µM | 0.501 µM | 4 | 5 | 2 |  |  |  |  |  | 
COc1cccc(OC)c1OCCNC[C@@H]1COc2cc3ccccc3cc2O1 | 0.102 µM | 0.427 µM | 0.295 µM | 1 µM | 4.2 | 9.8 | 2.9 |  |  |  |  |  | 
COc1ccc2c(c1OCCNC[C@@H]1COc3ccccc3O1)CCCC2 | 0.0115 µM | 0.049 µM | 0.0158 µM | 0.132 µM | 4.3 | 11.5 | 1.3 |  |  |  |  |  | 
COc1cccc(OC)c1OCCNC[C@@H]1COc2ccccc2O1 | 0.0112 µM |  |  | 0.0407 µM |  |  |  | 0.02 µM | 0.0224 µM | 0.0162 µM | 0.457 µM |  | 
COc1cccc(OC)c1OCCNC[C@H]1COc2ccccc2O1.Cl | 0.000407 µM |  |  | 0.00245 µM |  |  |  | 0.000324 µM | 0.000631 µM |  | 0.12 µM | 10% | 27%
COc1ccc(-c2ccccc2)cc1OCCNC[C@@H]1COc2ccccc2O1 | 0.0162 µM | 0.0617 µM | 0.0537 µM | 0.363 µM | 3.8 | 22.4 | 3.3 |  |  |  |  |  | 
COc1cccc(OC)c1OCCNCC1COc2ccccc2O1 (stereo not given) |  |  |  |  |  |  |  | 0.000661 µM |  |  | 0.257 µM | 25% | 
COc1ccc2ccccc2c1OCCNC[C@@H]1COc2cc3c(cc2O1)CCCC3 | 0.324 µM | 0.55 µM | 0.955 µM | 3.63 µM | 1.7 | 11.2 | 3 |  |  |  |  |  | 
COc1cccc(-c2ccccc2)c1OCCNC[C@@H]1COc2ccccc2O1 | 0.00933 µM | 0.151 µM | 0.0288 µM | 0.0776 µM | 16.2 | 8.3 | 3.1 |  |  |  |  |  | 
COc1cc(-c2ccccc2)ccc1OCCNC[C@@H]1COc2ccccc2O1 | 0.234 µM | 0.55 µM | 0.363 µM | 0.871 µM | 2.3 | 3.7 | 1.5 |  |  |  |  |  | 
